ChEMBL document CHEMBL4308830, “Design, Synthesis, and Characterization of 4-Undecylpiperidine-2-carboxamides as Positive Allosteric Modulators of the Serotonin (5-HT) 5-HT2C Receptor” (J Med Chem, 2018)
Activity calls are given as the source filed them. The calls are words filed in the database; no cut-off is given here.

What was measured:
[1] = biological target: Alpha-2B adrenergic receptor (Homo sapiens) (UniProt P18089); experiment: Displacement of [3H]-rauwolscine from recombinant human alpha-2B adrenergic receptor expressed in HEKT cell membranes at 10 uM after 90 mins by scintillation counting method relative to control
In short: (§1)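 Single-concentration screen at 10 μM test compound, each target labelled with the radioligand given in the line. The read-out is mean % inhibition of specific radioligand binding (n = 4). Targets above 50% inhibition went on to full competition isotherms, and Ki came from best-fit IC50 by the Cheng–Prusoff equation.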

[2] = biological target: Sodium-dependent dopamine transporter (Homo sapiens) (UniProt Q01959); experiment: Displacement of [3H]-WIN35428 from recombinant human DAT expressed in HEK cell membranes at 10 uM after 90 mins by scintillation counting method relative to control; in short: as §1
[3] = biological target: 5-hydroxytryptamine receptor 1A (Homo sapiens) (UniProt P08908); experiment: Displacement of [3H]-8-OH-DPAT from recombinant human 5-HT1AR expressed in CHO cell membranes at 10 uM after 90 mins by scintillation counting method relative to control
5-HT2B receptor = 5-HT2B receptor (Homo sapiens, UniProt P41595); experiment: Displacement of [3H]-LSD from recombinant human 5-HT2BR expressed in HEK cell membranes at 10 uM after 90 mins by scintillation counting method relative to control; settings: probe [3H]-LSD
Rattus norvegicus [4] = experiment: Drug discrimination in WAY163909-trained Sprague-Dawley rat assessed as increase in WAY163909-appropriate lever responding at 1 mg/kg, ip co-treated with WAY163909 15 mins prior to test relative to control; assay type: functional
Rattus norvegicus [5] = experiment: Increase in WAY163909-induced suppression of spontaneous locomotor activity in Sprague-Dawley rat assessed as reduction in total vertical activity at 5 mg/kg, ip administered as single dose measured for 30 mins; assay type: functional, organism-based
In short: (§2)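 Rats (n = 9–10/group) received SB242084 (1 mg/kg ip) or vehicle (8% 2-hydroxypropyl-β-cyclodextrin) 15 min before ip WAY163909 (1 mg/kg) plus compound (5 mg/kg). They were placed in monitors immediately; ambulations and vertical activity were totalled over 30 min. Analysis: ANOVA with Bonferroni comparisons.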

[6] = biological target: 5-hydroxytryptamine receptor 5A (Homo sapiens) (UniProt P47898); experiment: Displacement of [3H]-LSD from recombinant human 5-HT5AR expressed in Flp-IN CHO cell membranes at 10 uM after 90 mins by scintillation counting method relative to control
[7] = biological target: 5-hydroxytryptamine receptor 1E (Homo sapiens) (UniProt P28566); experiment: Displacement of [3H]-5-HT from recombinant human 5-HT1ER expressed in HEK cell membranes at 10 uM after 90 mins by scintillation counting method relative to control
[8] = biological target: T1, 5-hydroxytryptamine receptor 2C (Homo sapiens) (UniProt P28335); experiment: Displacement of [3H]-mesulergine from recombinant human 5-HT2CR expressed in Flp-IN HEK cell membranes at 10 uM after 90 mins by scintillation counting method relative to control; in short: as §1
T1 sequence (whole entry): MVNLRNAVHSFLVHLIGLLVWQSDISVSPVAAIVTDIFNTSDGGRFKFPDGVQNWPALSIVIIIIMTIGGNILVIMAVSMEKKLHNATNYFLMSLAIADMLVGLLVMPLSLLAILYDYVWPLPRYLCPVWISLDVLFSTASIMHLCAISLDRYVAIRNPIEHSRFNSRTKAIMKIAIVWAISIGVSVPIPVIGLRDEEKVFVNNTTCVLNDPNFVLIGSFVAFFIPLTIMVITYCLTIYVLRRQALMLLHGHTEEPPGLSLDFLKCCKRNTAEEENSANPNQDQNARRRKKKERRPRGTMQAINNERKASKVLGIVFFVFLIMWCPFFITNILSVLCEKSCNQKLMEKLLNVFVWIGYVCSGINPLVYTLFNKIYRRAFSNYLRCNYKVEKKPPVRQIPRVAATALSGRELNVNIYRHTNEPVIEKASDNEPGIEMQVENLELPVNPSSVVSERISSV

[9] = biological target: Sodium-dependent serotonin transporter (Homo sapiens) (UniProt P31645); experiment: Displacement of [3H]-citalopram from recombinant human SERT expressed in HEK cell membranes at 10 uM after 90 mins by scintillation counting method relative to control
[10] = Clearance in Sprague-Dawley rat at 5 mg/kg, iv administered as single dose; assay type: ADME, organism-based; settings: in vivo
[11] = biological target: 5-hydroxytryptamine receptor 1D (Homo sapiens) (UniProt P28221); experiment: Displacement of [3H]-GR125743 from recombinant human 5-HT1DR expressed in HEKT cell membranes at 10 uM after 90 mins by scintillation counting method relative to control
[12] = biological target: D(2) dopamine receptor (Homo sapiens) (UniProt P14416); experiment: Displacement of [3H]-N-methylspiperone from recombinant human D2R expressed in fibroblast membranes at 10 uM after 90 mins by scintillation counting method relative to control; assay type: cell membranes
[13] = biological target: Alpha-2A adrenergic receptor (Homo sapiens) (UniProt P08913); experiment: Displacement of [3H]-rauwolscine from recombinant human alpha-2A adrenergic receptor expressed in MDCK cell membranes at 10 uM after 90 mins by scintillation counting method relative to control; in short: as §1
Rattus norvegicus [14] = experiment: Increase in WAY163909-induced suppression of spontaneous locomotor activity in Sprague-Dawley rat assessed as reduction in total vertical activity at 5 mg/kg, ip cotreated with WAY163909 at 15 mins post 5-HT2C antagonist SB242084 treatment measured for 30 mins; assay type: functional, organism-based; in short: as §2
[15] = biological target: 5-hydroxytryptamine receptor 7 (Homo sapiens) (UniProt P34969); experiment: Displacement of [3H]-LSD from recombinant human 5-HT7R expressed in HEK cell membranes at 10 uM after 90 mins by scintillation counting method relative to control
CHO = experiment: Cytotoxicity against CHO cells at 0.1 to 1000 nM after 1 hrs by LDH release assay; assay type: cell-based, Cricetulus griseus; settings: chinese hamster, 1 µM
In short: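 Lactate dehydrogenase release assay for cytotoxicity, compounds tested at 0.1 nM and 1 μM.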

[16] = biological target: 5-hydroxytryptamine receptor 2A (Homo sapiens, UniProt P28223); experiment: Positive allosteric modulation of human 5-HT2AR expressed in CHO cells assessed as increase in 5-HT-induced intracellular calcium release at 0.000001 to 1 uM preincubated for 15 mins followed by 5-HT addition by calcium-4 dye based FLIPR assay; assay type: cell-based
In short: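 Human 5-HT2AR-CHO cells, same calcium assay: Calcium 4 dye with probenecid. Compound (1 pM, 1 nM, 1 μM) was given 15 min before a 5-HT concentration–response (10 pM–10 μM). Peak fluorescence was fit by 4-parameter regression.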

[17] = Terminal half life in Sprague-Dawley rat at 5 mg/kg, iv administered as single dose; assay type: ADME, organism-based; settings: in vivo
5-HT2A receptor = 5-HT2A receptor (Homo sapiens, UniProt P28223); experiment: Displacement of [3H]-Ketanserin from recombinant human 5-HT2AR expressed in HEKT cell membranes at 10 uM after 90 mins by scintillation counting method relative to control; settings: probe [3H]-Ketanserin
[18] = Terminal half life in Sprague-Dawley rat at 10 mg/kg, po administered as single dose; assay type: ADME, organism-based; settings: in vivo

Chain of D(2) dopamine receptor (Homo sapiens) (P14416 whole entry): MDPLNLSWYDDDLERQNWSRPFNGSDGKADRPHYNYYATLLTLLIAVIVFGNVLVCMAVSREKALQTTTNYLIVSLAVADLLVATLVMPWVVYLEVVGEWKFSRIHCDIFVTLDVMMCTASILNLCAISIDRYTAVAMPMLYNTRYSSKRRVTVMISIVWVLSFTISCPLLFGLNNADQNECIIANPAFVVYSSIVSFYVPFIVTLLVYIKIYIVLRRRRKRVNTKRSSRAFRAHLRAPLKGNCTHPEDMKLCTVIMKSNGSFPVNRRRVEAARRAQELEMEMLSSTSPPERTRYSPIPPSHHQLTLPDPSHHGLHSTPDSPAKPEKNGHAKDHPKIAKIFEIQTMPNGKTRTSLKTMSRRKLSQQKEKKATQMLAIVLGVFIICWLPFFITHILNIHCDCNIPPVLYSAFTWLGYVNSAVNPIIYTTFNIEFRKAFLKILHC
Chain of 5-hydroxytryptamine receptor 7 (Homo sapiens) (P34969 whole entry): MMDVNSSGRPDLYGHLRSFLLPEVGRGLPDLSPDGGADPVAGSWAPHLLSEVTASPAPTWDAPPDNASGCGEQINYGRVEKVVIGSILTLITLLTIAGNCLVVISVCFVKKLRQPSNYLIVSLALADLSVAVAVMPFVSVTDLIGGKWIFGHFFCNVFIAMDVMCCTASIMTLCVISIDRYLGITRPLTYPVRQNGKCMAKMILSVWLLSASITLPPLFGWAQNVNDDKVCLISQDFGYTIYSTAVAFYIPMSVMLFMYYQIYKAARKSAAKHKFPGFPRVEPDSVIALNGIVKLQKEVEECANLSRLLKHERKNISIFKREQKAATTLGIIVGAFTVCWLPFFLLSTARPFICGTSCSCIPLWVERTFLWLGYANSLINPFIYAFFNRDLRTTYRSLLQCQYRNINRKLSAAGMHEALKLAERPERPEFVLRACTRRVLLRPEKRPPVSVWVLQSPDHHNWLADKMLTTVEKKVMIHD
Chain of Sodium-dependent serotonin transporter (Homo sapiens) (P31645 whole entry, looked up): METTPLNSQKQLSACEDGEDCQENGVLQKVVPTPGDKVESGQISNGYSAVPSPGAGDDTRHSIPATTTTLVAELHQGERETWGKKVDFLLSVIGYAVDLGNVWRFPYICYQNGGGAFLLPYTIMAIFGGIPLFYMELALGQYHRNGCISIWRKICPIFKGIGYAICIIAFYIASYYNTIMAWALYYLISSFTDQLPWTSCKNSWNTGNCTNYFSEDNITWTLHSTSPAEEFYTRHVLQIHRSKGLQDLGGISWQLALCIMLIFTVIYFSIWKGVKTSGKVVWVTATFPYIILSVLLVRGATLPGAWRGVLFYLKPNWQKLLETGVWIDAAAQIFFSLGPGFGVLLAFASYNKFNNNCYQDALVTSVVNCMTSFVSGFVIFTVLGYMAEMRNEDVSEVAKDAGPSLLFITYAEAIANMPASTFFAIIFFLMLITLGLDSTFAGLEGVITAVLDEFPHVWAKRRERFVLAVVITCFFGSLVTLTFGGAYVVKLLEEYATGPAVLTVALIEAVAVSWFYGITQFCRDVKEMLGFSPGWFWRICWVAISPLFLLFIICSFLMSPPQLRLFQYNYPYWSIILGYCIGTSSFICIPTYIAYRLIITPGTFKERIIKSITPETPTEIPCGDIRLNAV
Chain of Alpha-2A adrenergic receptor (Homo sapiens) (P08913 whole entry): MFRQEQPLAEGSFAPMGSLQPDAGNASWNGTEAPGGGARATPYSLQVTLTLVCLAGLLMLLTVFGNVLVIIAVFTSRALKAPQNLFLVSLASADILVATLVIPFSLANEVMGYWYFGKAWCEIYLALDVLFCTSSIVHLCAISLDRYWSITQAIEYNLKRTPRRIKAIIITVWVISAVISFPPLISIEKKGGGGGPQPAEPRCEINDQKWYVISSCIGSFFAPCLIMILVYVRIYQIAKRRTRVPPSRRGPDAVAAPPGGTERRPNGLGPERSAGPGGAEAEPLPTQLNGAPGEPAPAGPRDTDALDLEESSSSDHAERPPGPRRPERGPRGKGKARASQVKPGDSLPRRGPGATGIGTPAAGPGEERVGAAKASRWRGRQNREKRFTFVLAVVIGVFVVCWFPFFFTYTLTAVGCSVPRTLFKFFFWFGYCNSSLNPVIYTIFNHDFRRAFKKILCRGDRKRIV
Chain of 5-hydroxytryptamine receptor 5A (Homo sapiens) (P47898 whole entry): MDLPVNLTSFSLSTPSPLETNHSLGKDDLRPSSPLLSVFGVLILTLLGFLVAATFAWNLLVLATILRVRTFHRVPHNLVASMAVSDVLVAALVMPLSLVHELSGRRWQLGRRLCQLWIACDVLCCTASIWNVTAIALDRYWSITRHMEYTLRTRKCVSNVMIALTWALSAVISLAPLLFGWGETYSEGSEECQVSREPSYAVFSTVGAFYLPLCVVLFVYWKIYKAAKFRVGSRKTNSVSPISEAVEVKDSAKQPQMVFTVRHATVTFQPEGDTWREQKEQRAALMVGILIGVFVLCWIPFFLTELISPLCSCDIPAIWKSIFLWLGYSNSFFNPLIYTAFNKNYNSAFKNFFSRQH
Chain of Alpha-2B adrenergic receptor (Homo sapiens) (P18089 whole entry): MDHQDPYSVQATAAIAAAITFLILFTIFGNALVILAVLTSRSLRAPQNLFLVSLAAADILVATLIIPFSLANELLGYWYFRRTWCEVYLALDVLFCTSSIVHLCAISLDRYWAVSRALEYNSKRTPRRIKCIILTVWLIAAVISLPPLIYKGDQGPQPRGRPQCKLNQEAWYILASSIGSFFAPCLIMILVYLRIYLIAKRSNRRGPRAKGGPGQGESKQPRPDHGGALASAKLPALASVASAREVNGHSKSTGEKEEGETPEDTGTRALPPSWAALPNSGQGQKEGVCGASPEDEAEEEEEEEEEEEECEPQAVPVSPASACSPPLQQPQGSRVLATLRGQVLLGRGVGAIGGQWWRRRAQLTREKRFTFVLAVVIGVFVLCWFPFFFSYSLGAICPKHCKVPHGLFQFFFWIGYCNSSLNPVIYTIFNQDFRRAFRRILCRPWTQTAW
Chain of Sodium-dependent dopamine transporter (Homo sapiens) (Q01959 whole entry): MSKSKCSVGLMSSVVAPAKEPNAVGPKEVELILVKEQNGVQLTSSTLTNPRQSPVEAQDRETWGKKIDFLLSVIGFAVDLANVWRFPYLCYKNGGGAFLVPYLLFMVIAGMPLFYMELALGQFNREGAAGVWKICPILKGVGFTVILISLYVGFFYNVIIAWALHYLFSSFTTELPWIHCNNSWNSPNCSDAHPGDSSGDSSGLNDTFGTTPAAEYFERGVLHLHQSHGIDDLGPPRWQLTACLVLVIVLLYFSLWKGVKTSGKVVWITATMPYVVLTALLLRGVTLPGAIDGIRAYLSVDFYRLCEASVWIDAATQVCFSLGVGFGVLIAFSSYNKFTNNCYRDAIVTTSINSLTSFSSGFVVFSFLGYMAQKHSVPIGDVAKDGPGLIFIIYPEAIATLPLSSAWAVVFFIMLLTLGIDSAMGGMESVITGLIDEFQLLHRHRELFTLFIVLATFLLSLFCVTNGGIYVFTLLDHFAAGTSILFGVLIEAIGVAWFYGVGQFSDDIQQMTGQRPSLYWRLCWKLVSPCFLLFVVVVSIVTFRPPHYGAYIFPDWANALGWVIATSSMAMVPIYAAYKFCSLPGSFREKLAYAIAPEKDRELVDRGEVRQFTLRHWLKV
Chain of 5-HT2B receptor (P41595 whole entry): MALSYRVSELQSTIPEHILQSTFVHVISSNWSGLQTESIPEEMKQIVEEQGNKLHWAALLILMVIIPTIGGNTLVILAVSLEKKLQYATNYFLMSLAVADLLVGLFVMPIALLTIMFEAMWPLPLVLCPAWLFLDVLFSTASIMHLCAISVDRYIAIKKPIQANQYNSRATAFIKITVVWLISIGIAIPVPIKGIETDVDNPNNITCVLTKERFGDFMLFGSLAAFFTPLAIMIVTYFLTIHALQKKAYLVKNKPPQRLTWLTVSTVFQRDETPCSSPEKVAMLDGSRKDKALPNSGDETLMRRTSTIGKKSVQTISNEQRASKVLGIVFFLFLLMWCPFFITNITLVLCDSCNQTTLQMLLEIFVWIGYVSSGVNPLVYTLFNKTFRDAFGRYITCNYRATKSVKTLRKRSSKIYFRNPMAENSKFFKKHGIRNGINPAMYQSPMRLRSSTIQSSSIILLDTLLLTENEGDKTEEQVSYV
Chain of 5-hydroxytryptamine receptor 2A (P28223 whole entry): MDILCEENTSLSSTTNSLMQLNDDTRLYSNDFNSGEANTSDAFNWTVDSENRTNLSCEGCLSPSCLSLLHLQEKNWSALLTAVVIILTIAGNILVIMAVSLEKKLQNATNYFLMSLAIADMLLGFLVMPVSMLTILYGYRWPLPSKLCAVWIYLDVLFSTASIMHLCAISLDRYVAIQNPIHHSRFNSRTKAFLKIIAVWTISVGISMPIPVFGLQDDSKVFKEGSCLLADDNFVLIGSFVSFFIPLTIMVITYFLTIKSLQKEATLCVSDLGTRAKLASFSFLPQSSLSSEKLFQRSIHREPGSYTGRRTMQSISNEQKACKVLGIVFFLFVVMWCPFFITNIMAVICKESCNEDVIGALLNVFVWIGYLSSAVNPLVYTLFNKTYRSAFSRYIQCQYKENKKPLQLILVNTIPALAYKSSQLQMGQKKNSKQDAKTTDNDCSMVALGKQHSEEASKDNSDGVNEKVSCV
Chain of 5-HT2A receptor (P28223 whole entry): as above

SMILES: CCCCCCCCCCC[C@@H]1CCN[C@H](C(=O)NCC(O)CO)C1 (relative stereo)
- inhibition [1]: 80.7%
- inhibition [2]: 66.3%
- inhibition [3]: 25.7%
- inhibition at 1.5 h, 10 µM (5-HT2B receptor): 15.1%
- Emax at 1 mg/kg (Rattus norvegicus [4]): 45%
- Activity (Rattus norvegicus [5]): Active
- inhibition [6]: 17.2%
- inhibition [7]: 0.7%
- inhibition [8]: 9.8%
- inhibition [9]: 24.8%
- CL [10]: 89.5 mL/min/kg
- inhibition [11]: 5.5%
- inhibition [12]: 28.8%
- inhibition [13]: 85.1%
- Activity (Rattus norvegicus [14]): Active
- inhibition [15]: 26.8%
- Activity (CHO): Non-Toxic
- Activity [16]: Not Active
- beta t1/2 [17]: 6.59 h
- inhibition at 1.5 h, 10 µM (5-HT2A receptor): 37.1%
- beta t1/2 [18]: 5.82 h
